{"data": "Published values collected from several papers", "target": "Serine/threonine-protein kinase SIK2 (SIK2, Homo sapiens, UniProt Q9H0K1)", "note": "Lines come from different studies, so protocols differ."}
{"SMILES": "CC(C)(C)c1cc(C=C(C#N)C#N)cc(Br)c1O", "test": "enzyme activity, inhibitor", "setting": "0.5 µM", "measurement": "remaining activity", "value": "115%"}
{"SMILES": "Cc1nn(C)cc1-c1nc2c(N3CCN(Cc4ccc(Cl)cc4)CC3)c(Cl)cnc2[nH]1", "test": "binding, competition with immobilised ligand", "setting": "1 µM", "measurement": "remaining binding", "value": "36%"}
{"SMILES": "O=C(NCc1ncc(C(F)(F)F)cc1Cl)c1ccc2c(c1)C1(CCS(=O)(=O)CC1)[C@H](C1CC1)N2S(=O)(=O)c1ccc(F)cc1", "test": "cell-free assay, competition with immobilised ligand", "setting": "1 µM", "measurement": "remaining binding", "value": "96%"}
{"SMILES": "O=c1[nH]c2ccccc2n1C1CCN(Cc2ccc(-c3[nH]c4cc5ncnc5cc4nc3-c3ccccc3)cc2)CC1", "test": "cell-free assay", "setting": "0.5 µM", "measurement": "remaining signal", "value": "114%"}
{"SMILES": "Cn1cc(-c2cc(F)cc(N3CCn4c(cc5c4CCCC5)C3=O)c2CO)cc(Nc2ccc(N3CCN(C4COC4)CC3)cn2)c1=O", "test": "enzyme activity, inhibitor", "setting": "0.1 µM", "measurement": "inhibition", "value": "13%"}
{"SMILES": "Cn1cncc1[C@](O)(COc1ccc(C#N)cc1-c1ccc(OC(F)(F)F)cc1)c1ccc(C#N)cc1", "test": "cell-free assay, competition with immobilised ligand", "setting": "1 µM", "measurement": "remaining binding", "value": "95%"}
{"SMILES": "Cn1cc(-c2cccc(N3CCc4c(sc5c4CC(C)(C)C5)C3=O)c2CO)cc(Nc2ccncn2)c1=O", "test": "enzyme activity, inhibitor", "setting": "1 µM", "measurement": "inhibition", "value": "4%"}
{"SMILES": "COc1ncccc1-c1cnn2ccc(N3CCN(C(=O)OC(C)C)CC3)nc12", "test": "binding, competition with immobilised ligand", "setting": "1 µM", "measurement": "remaining binding", "value": "50%"}
